Results reported in ChEMBL document CHEMBL4130344, “Substituted arylsulphonamides as inhibitors of perforin-mediated lysis” (Eur J Med Chem, 2017).

assay: Metabolic stability in human liver microsomes assessed as parent compound remaining at 3 uM after 30 mins by LC-MS/MS method; type: ADME, microsome; conditions: read-out: Stability
How it was run: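 Compounds were tested as sodium salts. The read-out was the percentage of parent compound remaining after 30 min exposure to human microsomes.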

Row | Structure (SMILES) | remaining at 0.5 h, 3 µM [%]
1 | CN1Cc2cc(-c3ccc(-c4cncc(NS(=O)(=O)c5c(F)cc(F)cc5F)c4)s3)ccc2C1=O | 63
2 | CN1Cc2cc(-c3ccc(-c4cncc(NS(=O)(=O)c5cccc(C(F)(F)F)c5)c4)s3)ccc2C1=O | 57
3 | CN1Cc2cc(-c3ccc(-c4cncc(NS(=O)(=O)c5ccccc5C(F)(F)F)c4)s3)ccc2C1=O | 14
4 | CN1Cc2cc(-c3ccc(-c4cncc(NS(=O)(=O)c5ccc([N+](=O)[O-])cc5)c4)s3)ccc2C1=O | 39
5 | CN1Cc2cc(-c3ccc(-c4cncc(NS(=O)(=O)c5ccc(C#N)cc5)c4)s3)ccc2C1=O | 52
